# From ChEMBL document CHEMBL1158400, “Synthesis of 2-styrylchromones as a novel class of antiproliferative agents targeting carcinoma cells” (Eur J Med Chem, 2009)
# Active and inactive are the calls of the source. No cut-off for these calls is given here.
# Columns and labels:
# PC-3 = assay: Antiproliferative activity against human PC3 cells after 12 hrs by MTT assay; format: functional, cell-based; settings: PC-3, 12 h
# Procedure, shortened: (§1)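 MTT assay. Cells grown as monolayers in DMEM with 10% FBS, 2 mM glutamine and penicillin/streptomycin at 37 °C, 5% CO2. Seeded at 1×10^4 cells/well and held 12 h before serial compound dilutions were added. Final DMSO was under 1% (v/v). MTT (2 mg/ml) was present for the last 1.5 h; the formazan was dissolved in DMSO and read at 570 nm. IC50 interpolated from dose-response curves; mean ± sem of four to six experiments.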
# A549 = assay: Antiproliferative activity against human A549 cells after 12 hrs by MTT assay; format: functional, cell-based; settings: A549, 12 h; procedure, shortened: as §1
# [1] = Antiproliferative activity against human BT-483 cells after 12 hrs by MTT assay; format: functional, cell-based; settings: BT-483, 12 h; procedure, shortened: as §1
# HeLa [2] = assay: Antiproliferative activity against human HeLa cells after 12 hrs by MTT assay; format: functional, cell-based; procedure, shortened: as §1
# [3] = Antiproliferative activity against human SKHep cells after 12 hrs by MTT assay; format: functional, cell-based; procedure, shortened: as §1
# HeLa [4] = assay: Cell cycle arrest in human HeLa cells assessed as accumulation at G1 phase at 20 uM after 24 hrs using propidium iodide staining by FACS analysis; format: functional, cell-based
# HeLa [5] = assay: Antiproliferative activity against human HeLa cells at 3 uM after 30 hrs by MTT assay; format: functional
# Procedure, shortened: (§2)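 HeLa cells at 10^4 cells/well were given the compound at 1.0, 3.0 or 10 μM, alongside an untreated control and a 0.1% DMSO control. Proliferation was followed by MTT at several time points over a 30 h period.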
# HeLa [6] = assay: Antiproliferative activity against human HeLa cells assessed as DNA fragmentation at 10 uM after 24 hrs using […] DAPI staining by fluorescence microscopy; format: functional, cell-based
# Procedure, shortened: (§3)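 HeLa cells grown on cover glasses were treated 24 h with 5 or 10 μM compound, with untreated and 0.5% DMSO controls. They were fixed in 4% paraformaldehyde, glycine-washed and permeabilized with 2% FBS/0.4% Triton X-100. Nuclei were stained with DAPI (0.1 μg/ml) for 5 min in the dark, and DNA fragmentation was examined by fluorescence microscopy.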
# HeLa [7] = assay: Cell cycle arrest in human HeLa cells assessed as accumulation at sub-G1 phase after 24 hrs using propidium iodide staining by FACS analysis; format: functional, cell-based
# Procedure, shortened: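 HeLa cells were treated 24 h with compound at 5 or 20 μM, with a 0.5% DMSO control and untreated blank. Cells were harvested, rinsed in PBS and fixed in 80% ethanol at −20 °C. They were stained with propidium iodide and analysed by flow cytometry. The sub-diploid (apoptotic) population is expressed as a percentage of all cells.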
# HeLa [8] = assay: Antiproliferative activity against human HeLa cells assessed as morphological changes at 20 uM after 24 hrs using DAPI staining by fluorescence microscopy; format: functional, cell-based
# Procedure, shortened: (§4)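 HeLa cells were exposed 24 h to 5, 10 or 20 μM compound, with untreated and DMSO controls. Morphology (cell rounding, detachment from substratum) was examined.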
# HeLa [9] = assay: Antiproliferative activity against human HeLa cells assessed as morphological changes at 10 uM after 24 hrs using DAPI staining by fluorescence microscopy; format: functional, cell-based; procedure, shortened: as §4
# HeLa [10] = assay: Antiproliferative activity against human HeLa cells assessed as morphological changes at 5 uM after 24 hrs using DAPI staining by fluorescence microscopy; format: functional, cell-based; procedure, shortened: as §4
# HeLa [11] = assay: Antiproliferative activity against human HeLa cells assessed as DNA fragmentation at 5 uM after 24 hrs using […] DAPI staining by fluorescence microscopy; format: functional, cell-based; procedure, shortened: as §3
# HeLa [12] = assay: Antiproliferative activity against human HeLa cells at 10 uM after 30 hrs by MTT assay; format: functional; procedure, shortened: as §2
SMILES,IC50 (PC-3),IC50 (A549),IC50 (HeLa [2]),IC50 ([1]; read-out: IC50),IC50 ([1]; read-out: pIC50 (converted)),IC50 [3],Activity (HeLa [4]),Activity (HeLa [5]),Activity (HeLa [6]),Activity (HeLa [7]),Activity (HeLa [8]),Activity (HeLa [9]),Activity (HeLa [10]),Activity (HeLa [11]),Activity (HeLa [12])
COc1cc(OC)c2c(=O)cc(/C=C/c3ccc(OCC4CC4)cc3)oc2c1,> 40 µM,20.9 µM,10.9 µM,16.6 µM,16.6 µM,22.1 µM,–,–,–,–,–,–,–,–,–
COc1cc(OC)c2c(=O)cc(/C=C/c3ccc(C(F)(F)F)cc3)oc2c1,> 40 µM,> 40 µM,19 µM,> 40 µM,60.3 µM,20.6 µM,Active,–,–,–,–,–,–,–,–
COc1ccc2oc(/C=C/c3ccc(OC(F)(F)F)cc3)cc(=O)c2c1,> 40 µM,> 40 µM,9 µM,> 40 µM,–,> 40 µM,–,–,–,–,–,–,–,–,–
COc1cccc2oc(/C=C/c3ccc(OC(F)(F)F)cc3)cc(=O)c12,> 40 µM,> 40 µM,9.1 µM,18.2 µM,18.2 µM,21 µM,–,–,–,–,–,–,–,–,–
COc1cc(OC)c2c(=O)cc(/C=C/c3ccc(Br)cc3)oc2c1,> 40 µM,> 40 µM,> 40 µM,> 40 µM,60.3 µM,> 40 µM,–,–,–,–,–,–,–,–,–
COc1cc(/C=C/c2cc(=O)c3c(OC)cc(OC)cc3o2)cc(OC)c1,> 40 µM,15.6 µM,16.7 µM,16.6 µM,16.6 µM,23.7 µM,–,–,–,–,–,–,–,–,–
COc1cc(OC)c2c(=O)cc(/C=C/c3ccc(Cl)cc3)oc2c1,> 40 µM,> 40 µM,14.2 µM,26.1 µM,26.3 µM,26.9 µM,–,–,–,–,–,–,–,–,–

# More lines, main results first:
IC50 (PC-3),IC50 (A549),IC50 (HeLa [2]),SMILES,IC50 ([1]; read-out: IC50),IC50 ([1]; read-out: pIC50 (converted)),IC50 [3],Activity (HeLa [4]),Activity (HeLa [5]),Activity (HeLa [6]),Activity (HeLa [7]),Activity (HeLa [8]),Activity (HeLa [9]),Activity (HeLa [10]),Activity (HeLa [11]),Activity (HeLa [12])
> 40 µM,19.7 µM,9.6 µM,COc1cc(OC)c2c(=O)cc(/C=C/c3ccc([N+](=O)[O-])cc3)oc2c1,25.5 µM,25.5 µM,22 µM,–,–,–,–,–,–,–,–,–
> 40 µM,> 40 µM,18.8 µM,COc1cc(OC)c2c(=O)cc(/C=C/c3ccncc3)oc2c1,25.2 µM,25.1 µM,> 40 µM,–,–,–,–,–,–,–,–,–
> 40 µM,21.5 µM,10.1 µM,COc1cc(OC)c2c(=O)cc(/C=C/c3ccccc3)oc2c1,> 40 µM,–,26 µM,Active,–,–,–,–,–,–,–,–
> 40 µM,> 40 µM,9.9 µM,COc1ccc2c(=O)cc(/C=C/c3ccc(OC(F)(F)F)cc3)oc2c1,20.1 µM,20 µM,> 40 µM,–,–,–,–,–,–,–,–,–
> 40 µM,> 40 µM,16.4 µM,COc1cc(OC)c2c(=O)cc(/C=C/c3ccc4c(c3)OCO4)oc2c1,29.3 µM,29.5 µM,23.7 µM,–,–,–,–,–,–,–,–,–
> 40 µM,> 40 µM,4.9 µM,COc1ccc2c(=O)cc(/C=C/c3ccc(OC(F)(F)F)cc3)oc2c1OC,30.9 µM,30.9 µM,12.4 µM,–,15%,Active,Dose-dependent effect,Active,Active,Active,inactive,60%
> 40 µM,18.6 µM,14.2 µM,COc1cc(OC)c2c(=O)cc(/C=C/c3ccc(F)cc3)oc2c1,19.9 µM,20 µM,29.2 µM,–,–,–,–,–,–,–,–,–
> 40 µM,> 40 µM,17.8 µM,COc1ccc(/C=C/c2cc(=O)c3c(OC)cc(OC)cc3o2)cc1,29.6 µM,29.5 µM,> 40 µM,–,–,–,–,–,–,–,–,–
> 40 µM,24.2 µM,> 40 µM,COc1cc(OC)c2c(=O)cc(/C=C/c3ccc(OC(F)(F)F)cc3)oc2c1,26.6 µM,26.3 µM,12.5 µM,–,–,–,–,–,–,–,–,–
